Compound activity as filed in PubChem BioAssay.
In the library only some 4.1% were active in any assay of this set; here they are far more common.
SMARCA2 act: increases SMARCA2 function in MMTV reporter cells; MG213 cells, MMTV-luciferase reporter, dexamethasone, overnight; activation, % at 9.1 µM; 1% of 370,000 active; in the data active = activation above about 7.8%
ATG4B inh: ATG4B (human) cysteine protease inhibition | ATG4B cleavage of LC3-PLA2, NBD-HPC fluorescence, 1 h | inhibition, % at 8.33 µM | 0.51% of 340,000 active | Q9Y4P1 | AID 504462; in the data active = inhibition above about 40%
MC4R barr agon: activates human MC4R beta-arrestin recruitment | P32245 | U2OS MC4R beta-arrestin complementation, luminescence; percent of melanotan II response, DMSO zero | activation, % at 8.9 µM | 0.98% of 360,000 active | AID 540308;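 active = activation above a per-plate cutoff, the mean activation of sample wells on that plate plus 3 SD, cut at about 8% in these data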
Target sequence (P32245 whole entry, looked up): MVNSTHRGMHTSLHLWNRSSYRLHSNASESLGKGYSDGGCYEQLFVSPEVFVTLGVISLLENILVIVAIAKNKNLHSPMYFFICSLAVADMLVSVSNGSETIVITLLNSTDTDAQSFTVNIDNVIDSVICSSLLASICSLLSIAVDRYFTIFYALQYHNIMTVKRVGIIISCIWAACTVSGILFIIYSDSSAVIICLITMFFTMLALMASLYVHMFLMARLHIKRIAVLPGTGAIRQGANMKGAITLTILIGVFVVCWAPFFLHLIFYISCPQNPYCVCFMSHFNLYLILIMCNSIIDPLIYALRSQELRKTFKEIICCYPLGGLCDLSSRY
MPTP block: permeability transition pore inhibition | isolated mouse mitochondria, Ca2+ swelling absorbance, 30 min | inhibition, % at 10 µM | 1.4% of 360,000 active;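 active = inhibition of 50% or more, scaled per plate between neutral and stimulator controls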
MC4R antagonist: blocks human MC4R cAMP signaling | AID 540295 | 0.48% of 360,000 active | MC4R-expressing cells, MTII-stimulated cAMP, LANCE TR-FRET | P32245 | inhibition, % at 6.5 µM;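 active = inhibition above its plate's cutoff, the mean of tested wells on that plate plus 3 SD, cut at about 29% in these data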
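System: U2OS-MC4R stable cell line; Technique: Eu-cAMP/anti-cAMP TR-FRET, emission 671 nm; Repeats: single well per compound; Also added: Melanotan II; Dosing: one concentration, 6.5 µM nominal; Schedule: 30-min compound, 1-h challenge, 1-h detection, room temperature.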
PLA2 ctr: PLA2 (human) inhibition in ATG4B counter-screen; shares compounds with ATG4B inh; purified PLA2, NBD-C6-HPC fluorescence, 45 min; inhibition, % at 8.33 µM; 66% of 1,600 active; AID 588402; in the data active = inhibition above about 50%
Target sequence (P04054 whole entry, looked up): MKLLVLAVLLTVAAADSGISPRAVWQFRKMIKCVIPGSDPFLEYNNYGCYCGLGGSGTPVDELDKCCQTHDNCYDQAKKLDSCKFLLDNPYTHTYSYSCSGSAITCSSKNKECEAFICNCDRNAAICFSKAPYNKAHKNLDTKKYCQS
Hits are given with their value.

NS(=O)(=O)c1ccc(N/N=C/c2cn(-c3ccccc3)nc2-c2cccs2)c([N+](=O)[O-])c1 was read as SMARCA2 act inactive, ATG4B inh inactive, MC4R barr agon inactive, MPTP block inactive and MC4R antagonist inactive.
`Fc1ccc(CSc2nc3ccccc3[nH]2)c2ccccc12` gave SMARCA2 act inactive, ATG4B inh 66, MC4R barr agon inactive, MPTP block inactive, MC4R antagonist inactive and PLA2 ctr 74.
Screening Cc1cccc(Cn2cc(COC(=O)Nc3ccc(F)cc3)nn2)c1 returned SMARCA2 act inactive.
`O=C(CN(CCc1ccccc1)S(=O)(=O)c1ccc(F)cc1)N1CCOCC1` gave SMARCA2 act inactive.
CCCOc1ccc2ccccc2c1/C=C1\SC(=O)NC1=O was read as SMARCA2 act inactive, MC4R barr agon inactive, MPTP block inactive, MC4R antagonist inactive and PLA2 ctr inactive.
For O=C(CCc1cccc(Cl)c1)N1CCCC(Nc2ccccc2)C1 (stereo not given) the results were SMARCA2 act inactive, ATG4B inh 48, MC4R barr agon inactive, MPTP block inactive, MC4R antagonist inactive and PLA2 ctr inactive.
For CCOC(=O)C1=C(c2ccccc2)NC(SCC(=O)Nc2ccccc2C)=C(C#N)C1c1ccco1 (stereo not given) the results were SMARCA2 act inactive, ATG4B inh 66, MC4R barr agon inactive, MPTP block inactive, MC4R antagonist inactive and PLA2 ctr 72.
For Cc1ccccc1CSc1nnnn1-c1ccc(C(N)=O)cc1 the results were SMARCA2 act inactive, ATG4B inh 57.5, MC4R barr agon inactive, MPTP block inactive, MC4R antagonist inactive and PLA2 ctr 54.2.
`C/C(=N\NC(=O)c1ccc(OC2CCCC2)cc1)c1ccc(O)cc1` gave SMARCA2 act inactive, ATG4B inh 41, MC4R barr agon inactive, MPTP block inactive, MC4R antagonist inactive and PLA2 ctr inactive.
Screening CN(C)CCCN1c2ccccc2CCc2ccccc21 returned SMARCA2 act inactive, ATG4B inh inactive, MC4R barr agon inactive and MC4R antagonist inactive.
Screening COc1ccc(S(=O)(=O)Nc2ccc(N3CCOCC3)cc2)cc1 returned SMARCA2 act inactive, ATG4B inh inactive, MC4R barr agon inactive, MPTP block inactive and MC4R antagonist inactive.
For O=C(Oc1c(-c2ccccc2)c(=O)n2c3c(cccc13)CC2)c1ccccc1 the results were SMARCA2 act inactive, ATG4B inh 70.3, MC4R barr agon inactive, MPTP block inactive, MC4R antagonist inactive and PLA2 ctr 64.5.
`CCSc1n[nH]c2nc3c(c(=O)n12)C1(CCCCC1)Cc1ccccc1-3` gave SMARCA2 act inactive, ATG4B inh inactive, MC4R barr agon inactive, MPTP block inactive and MC4R antagonist inactive.
Screening COc1cccc(CNC(=O)C2CCN(S(=O)(=O)c3ccc4c(c3)CC(C)N4C(=O)C3CC3)CC2)c1 (stereo not given) returned SMARCA2 act inactive, ATG4B inh 56, MC4R barr agon inactive, MPTP block inactive, MC4R antagonist inactive and PLA2 ctr 58.
Screening CCN(CC)c1ccc(N=Nc2nn(C)c(C)c2[N+](=O)[O-])cc1 returned SMARCA2 act inactive, ATG4B inh inactive, MC4R barr agon inactive, MPTP block inactive and MC4R antagonist inactive.
For O=C(COc1ccc(S(=O)(=O)NC2CCCCC2)cc1)NCC1CCCO1 (stereo not given) the results were SMARCA2 act inactive, ATG4B inh inactive, MC4R barr agon inactive, MPTP block inactive and MC4R antagonist inactive.
Screening C#CCCC(=O)c1ccccc1/C=[N+](\[O-])c1ccccc1 returned SMARCA2 act inactive, ATG4B inh 42, MC4R barr agon inactive, MPTP block inactive, MC4R antagonist inactive and PLA2 ctr 62.
`O=C1c2ccccc2C(=O)C1c1ccc(Br)cc1` gave SMARCA2 act inactive, ATG4B inh inactive, MC4R barr agon inactive, MPTP block inactive and MC4R antagonist inactive.
For Cc1ccc(O)c(-c2cc(-c3ccccc3[N+](=O)[O-])[nH]n2)c1 the results were SMARCA2 act inactive, ATG4B inh 73, MC4R barr agon 8.9, MPTP block inactive, MC4R antagonist inactive and PLA2 ctr 67.
`N#C/C(=C(/O)c1ccc([N+](=O)[O-])cc1)c1nc2ccccc2[nH]1` gave SMARCA2 act inactive, ATG4B inh inactive, MC4R barr agon inactive, MPTP block inactive and MC4R antagonist inactive.
`COc1ccc(/C=C2/Sc3ccc(C(=O)N4CCc5ccccc5C4)cc3NC2=O)cc1` gave SMARCA2 act inactive, ATG4B inh 69, MC4R barr agon inactive, MPTP block inactive, MC4R antagonist inactive and PLA2 ctr 82.
Cc1cccc(CNc2ncnc3ccc(-c4ccccc4Cl)cc23)c1 was read as SMARCA2 act inactive, ATG4B inh 51, MC4R barr agon inactive, MPTP block inactive, MC4R antagonist inactive and PLA2 ctr 52.
CC(=O)c1c(C)nc2ccc(Br)cc2c1-c1ccccc1 was read as SMARCA2 act inactive, ATG4B inh inactive, MC4R barr agon inactive, MPTP block inactive and MC4R antagonist inactive.
Screening O=C(C1=C(Nc2ccccc2)c2ccccc2S(=O)(=O)N1)c1ccccc1 returned SMARCA2 act inactive, ATG4B inh 74, MC4R barr agon inactive, MPTP block inactive, MC4R antagonist inactive and PLA2 ctr 83.
Screening c1ccc(-c2ccc(-c3cnc4n3CCCCC4)cc2)cc1 returned SMARCA2 act inactive, ATG4B inh 52, MC4R barr agon inactive, MPTP block inactive, MC4R antagonist inactive and PLA2 ctr 59.
Cc1cccc(NC(=O)C(C)C(=O)c2ccccc2)c1 (stereo not given) was read as SMARCA2 act inactive, ATG4B inh inactive, MC4R barr agon inactive, MPTP block inactive and MC4R antagonist inactive.
Screening Cc1noc(C)c1CSc1nc2ccccc2c(=O)n1-c1ccc(F)cc1F returned SMARCA2 act inactive, ATG4B inh 59, MC4R barr agon inactive, MPTP block inactive, MC4R antagonist inactive and PLA2 ctr 67.
`CC(C)c1ccc(NC2CCCN(C(=O)c3ccsc3)C2)cc1` (stereo not given) gave SMARCA2 act inactive, ATG4B inh 77, MC4R barr agon inactive, MPTP block inactive, MC4R antagonist inactive and PLA2 ctr 78.
`O=S(=O)(c1ccccc1)N1CCN(c2cccc(Cl)c2)CC1` gave SMARCA2 act inactive, ATG4B inh 50.8, MC4R barr agon inactive, MPTP block inactive, MC4R antagonist inactive and PLA2 ctr 61.4.
CC(=O)Nc1cc(-c2ccc(CO)cc2)cn2c(-c3ccc(F)cc3)cnc12 was read as SMARCA2 act inactive, MC4R barr agon inactive, MPTP block inactive and MC4R antagonist inactive.
